Data: ChEMBL document CHEMBL2016521, “Preparation, gram-negative antibacterial activity, and hydrolytic stability of novel siderophore-conjugated monocarbam diols” (ACS Med Chem Lett, 2011)

Tests used:
Pseudomonas aeruginosa [1] = assay: Antibacterial activity against Pseudomonas aeruginosa; format: functional
Pseudomonas aeruginosa [2] = assay: Antibacterial activity against imipenem-sensitive Pseudomonas aeruginosa isolate 1091-05 infected in ip dosed SF-1 mouse assessed as survival of animal administered 0.5 and 4 hrs post infected measured on day 4; format: functional; conditions: isolate 1091-05, ip, read-out: PD50
[3] = Fraction unbound in mouse plasma at 1 uM by LC-MS/MS analysis; format: ADME, cell-free
Acinetobacter baumannii = assay: Antibacterial activity against Acinetobacter baumannii AB-3167; format: functional
Klebsiella pneumoniae [4] = assay: Antibacterial activity against Klebsiella pneumoniae 1000-02; format: functional
Pseudomonas aeruginosa [5] = assay: Antibacterial activity against imipenem-sensitive Pseudomonas aeruginosa isolate 1091-05 infected in sc dosed neutropenic-C3H/HeN mouse assessed as mouse survival administered 4 hrs post infection followed by BID dosing for two days measured on day 10; format: functional; conditions: isolate 1091-05, sc, read-out: PD50
Pseudomonas aeruginosa [6] = assay: Antibacterial activity against Pseudomonas aeruginosa isolate 1091-05; format: functional
Pseudomonas aeruginosa [7] = assay: Antibacterial activity against metallo-beta-lactamase producing Pseudomonas aeruginosa; format: functional
Pseudomonas aeruginosa [8] = assay: Antibacterial activity against Pseudomonas aeruginosa cystic fibrosis isolate; format: functional
Citrobacter freundii = assay: Antimicrobial activity against Citrobacter freundii; format: functional
Pseudomonas aeruginosa [9] = assay: Antibacterial activity against Pseudomonas aeruginosa clinical isolate; format: functional
Escherichia coli [10] = assay: Antimicrobial activity against Escherichia coli clinical isolate; format: functional
[11] = Chemical stability of the compound in phosphate buffer at pH 6 at 1 uM after 24 hrs by HPLC analysis; format: physicochemical; conditions: pH 6, 24 h
How it was run: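 Hydrolytic stability of the β-lactam ring was measured in aqueous buffer at pH 6.0 and 37 °C.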

Klebsiella pneumoniae [12] = assay: Antimicrobial activity against Klebsiella pneumoniae clinical isolate; format: functional
Escherichia coli [13] = assay: Antimicrobial activity against CTX-M-positive extended spectrum beta-lactamase-producing Escherichia coli; format: functional
Serratia marcescens = assay: Antimicrobial activity against Serratia marcescens; format: functional
Escherichia coli [14] = assay: Antimicrobial activity against extended spectrum beta-lactamase-producing Escherichia coli; format: functional
Klebsiella aerogenes = assay: Antimicrobial activity against Enterobacter aerogenes; format: functional
[15] = Chemical stability of the compound in phosphate buffer at pH 8 assessed as drug degradation at 1 uM after 100 hrs by HPLC analysis; format: physicochemical; conditions: read-out: Drug degradation
How it was run: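 Hydrolytic β-lactam ring-opening was followed in aqueous buffer at pH 8.0 and 37 °C over a 100 h incubation. The read-out was percent degradation.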

Klebsiella pneumoniae [16] = assay: Antimicrobial activity against carbapenemase-producing Klebsiella pneumoniae; format: functional
Pseudomonas aeruginosa [17] = assay: Antibacterial activity against low inoculum imipenem-sensitive Pseudomonas aeruginosa isolate 1091-05 infected in sc dosed neutropenic-C3H/HeN mouse assessed as mouse survival administered 4 hrs post infection followed by BID dosing for two days measured on day 10; format: functional; conditions: isolate 1091-05, sc, read-out: PD50
[18] = test system: Stenotrophomonas maltophilia; assay: Antimicrobial activity against Stenotrophomonas maltophilia; format: functional
Klebsiella pneumoniae [19] = assay: Antimicrobial activity against extended spectrum beta-lactamase-producing Klebsiella pneumoniae; format: functional
Acinetobacter sp. = assay: Antimicrobial activity against Acinetobacter sp.; format: functional

For `Cn1c(-c2cc(=O)c(O)c[nH]2)nn(S(=O)(=O)[N-]C(=O)N2C[C@H](NC(=O)/C(=N\OC(C)(C)C(=O)[O-])c3csc(N)n3)C2=O)c1=O.[Na+].[Na+]`, the MIC90 (Pseudomonas aeruginosa [1]) was 2 µg/mL, the ED50 (Pseudomonas aeruginosa [2]) was 4 mg/kg and the fraction unbound at 1 µM [3] was 0.26. For the same compound, the MIC (Acinetobacter baumannii) was 1 µg/mL, the MIC (Klebsiella pneumoniae [4]) was 0.5 µg/mL and the ED50 (Pseudomonas aeruginosa [5]) was > 150 mg/kg. It also gave an MIC (Pseudomonas aeruginosa [6]) of 0.5 µg/mL.

For `CC(C)(O/N=C(\C(=O)N[C@H]1CN(C(=O)[N-]S(=O)(=O)n2nc(-c3cc(=O)c(O)c[nH]3)n(CC(F)(F)F)c2=O)C1=O)c1csc(N)n1)C(=O)[O-].[Na+].[Na+]`, the MIC (Pseudomonas aeruginosa [6]) was 0.25 µg/mL.

For `CC(C)(C)CCn1c(-c2cc(=O)c(O)c[nH]2)nn(S(=O)(=O)[N-]C(=O)N2C[C@H](NC(=O)/C(=N\OC(C)(C)C(=O)[O-])c3csc(N)n3)C2=O)c1=O.[Na+].[Na+]`, the MIC (Pseudomonas aeruginosa [6]) was 0.5 µg/mL.

Work on `CCN(CC)CCn1c(-c2cc(=O)c(O)c[nH]2)nn(S(=O)(=O)[N-]C(=O)N2C[C@H](NC(=O)/C(=N\OC(C)(C)C(=O)[O-])c3csc(N)n3)C2=O)c1=O.[Na+].[Na+]` yielded an MIC (Pseudomonas aeruginosa [6]) of 1 µg/mL.

Work on `CC(C)(O/N=C(\C(=O)N[C@H]1CN(C(=O)[N-]S(=O)(=O)n2nc(-c3cc(=O)c(O)c[nH]3)n(CCCO)c2=O)C1=O)c1csc(N)n1)C(=O)[O-].[Na+].[Na+]` yielded an MIC (Pseudomonas aeruginosa [6]) of 0.25 µg/mL.

Work on `CC(C)(O)Cn1c(-c2cc(=O)c(O)c[nH]2)nn(S(=O)(=O)[N-]C(=O)N2C[C@H](NC(=O)/C(=N\OC(C)(C)C(=O)[O-])c3csc(N)n3)C2=O)c1=O.[Na+].[Na+]` yielded an MIC (Pseudomonas aeruginosa [6]) of 0.25 µg/mL.

`Cc1cc(Cn2c(-c3cc(=O)c(O)c[nH]3)nn(S(=O)(=O)[N-]C(=O)N3C[C@H](NC(=O)/C(=N\OC(C)(C)C(=O)[O-])c4csc(N)n4)C3=O)c2=O)no1.[Na+].[Na+]` showed an MIC (Pseudomonas aeruginosa [6]) of 2 µg/mL.

Compound `Cc1cc(Cn2c(-c3cc(=O)c(O)c[nH]3)nn(S(=O)(=O)[N-]C(=O)N3C[C@H](NC(=O)/C(=N\OC(C)(C)C(=O)[O-])c4csc(N)n4)C3=O)c2=O)nn1C.[Na+].[Na+]` has an MIC (Pseudomonas aeruginosa [6]) of 8 µg/mL.

For `CC(C)(O/N=C(\C(=O)N[C@H]1CN(C(=O)[N-]S(=O)(=O)n2nc(-c3cc(=O)c(O)c[nH]3)n(C[C@@H](O)CO)c2=O)C1=O)c1csc(N)n1)C(=O)[O-].[Na+].[Na+]`, the MIC50 (Pseudomonas aeruginosa [7]) was 0.125 µg/mL, the MIC90 (Pseudomonas aeruginosa [7]) was 0.5 µg/mL and the MIC90 (Pseudomonas aeruginosa [1]) was 0.5 µg/mL. The MIC50 (Pseudomonas aeruginosa [8]) was 0.125 µg/mL, the MIC90 (Pseudomonas aeruginosa [8]) was 0.5 µg/mL and the MIC50 (Citrobacter freundii) was 0.5 µg/mL. For the same compound, the MIC90 (Citrobacter freundii) was 2 µg/mL, the MIC50 (Pseudomonas aeruginosa [9]) was 0.125 µg/mL and the MIC90 (Pseudomonas aeruginosa [9]) was 0.5 µg/mL. The MIC50 (Escherichia coli [10]) was 0.25 µg/mL, the MIC90 (Escherichia coli [10]) was 2 µg/mL and the Stability [11] was “Stable”. It also gave an MIC50 (Klebsiella pneumoniae [12]) of 0.5 µg/mL, an MIC90 (Klebsiella pneumoniae [12]) of 8 µg/mL and an MIC50 (Escherichia coli [13]) of 0.25 µg/mL. For the same compound, the MIC90 (Escherichia coli [13]) was 2 µg/mL, the ED50 (Pseudomonas aeruginosa [2]) was < 1 mg/kg and the fraction unbound at 1 µM [3] was 0.46. It also gave an MIC50 (Serratia marcescens) of 0.125 µg/mL, an MIC90 (Serratia marcescens) of 0.5 µg/mL and an MIC (Acinetobacter baumannii) of 0.5 µg/mL. It also gave an MIC50 (Escherichia coli [14]) of 0.25 µg/mL, an MIC90 (Escherichia coli [14]) of 2 µg/mL and an MIC50 (Klebsiella aerogenes) of 0.125 µg/mL. For the same compound, the MIC90 (Klebsiella aerogenes) was 0.25 µg/mL, the degraded at 100 h, 1 µM [15] was 50% and the MIC50 (Klebsiella pneumoniae [16]) was 0.5 µg/mL. For the same compound, the MIC90 (Klebsiella pneumoniae [16]) was 8 µg/mL, the MIC (Klebsiella pneumoniae [4]) was 0.5 µg/mL and the ED50 (Pseudomonas aeruginosa [5]) was 20.6 mg/kg. The MIC (Pseudomonas aeruginosa [6]) was 0.125 µg/mL, the ED50 (Pseudomonas aeruginosa [17]) was 6.9 mg/kg and the MIC50 [18] was 1 µg/mL. It also gave an MIC90 [18] of 2 µg/mL, an MIC50 (Klebsiella pneumoniae [19]) of 0.5 µg/mL and an MIC90 (Klebsiella pneumoniae [19]) of 8 µg/mL. For the same compound, the MIC50 (Acinetobacter sp.) was 16 µg/mL and the MIC90 (Acinetobacter sp.) was > 64 µg/mL.

Compound `C[C@H](O)Cn1c(-c2cc(=O)c(O)c[nH]2)nn(S(=O)(=O)[N-]C(=O)N2C[C@H](NC(=O)/C(=N\OC(C)(C)C(=O)[O-])c3csc(N)n3)C2=O)c1=O.[Na+].[Na+]` has an MIC90 (Pseudomonas aeruginosa [1]) of 1 µg/mL, an MIC (Acinetobacter baumannii) of 1 µg/mL and an MIC (Klebsiella pneumoniae [4]) of 0.25 µg/mL. The ED50 (Pseudomonas aeruginosa [5]) was 15.7 mg/kg and the MIC (Pseudomonas aeruginosa [6]) was 0.125 µg/mL.
